Source: ChEMBL document CHEMBL4196129, “Structural Optimization and Characterization of Potent Analgesic Macrocyclic Analogues of Neurotensin (8-13)” (J Med Chem, 2018)
The source made the active and inactive calls. The calls are words filed in the database; no cut-off is given here. Starred links: 1 amine or outer side, 2 acyl side, 3 side chain; linkers in the order of their positions; H or OH if unused. Positions of bridges follow the written chain, without caps; N, C: chain ends. Non-standard residues stand in square brackets, D forms with d. Residues, ends and D or L forms follow the SMILES beside them. *: point of attachment. X6 = C=CCc1cc(C[C@H](N[*:1])C(=O)[*:2])ccc1O; NMeR = CN[C@@H](CCCNC(=N)N)C(=O)O; X7 = C=CCCCCCCC(=O)*

Tests used:
[1] = target: T1, Neurotensin receptor type 1 (Homo sapiens, UniProt P30989); assay: Agonist activity at GFP10/beta-arrestin2-Rluc2 fused human NTS1 expressed in CHO-K1 cell membranes assessed as beta-arrestin2 recruitment after 20 mins by BRET assay; type: functional, cell-based
[2] = Half life in rat plasma by UPLC-MS analysis; type: ADME, cell-free
Outline: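 Quenched with acetonitrile/ethanol (1:1) plus 0.5% nicotinamide, centrifuged and filtered. Parent peptide measured by UPLC-MS; half-life from a one-phase decay fit.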

[3] = target: T1, Neurotensin receptor type 1; assay: Displacement of [3H]-neurotensin from NTS1 receptor (unknown origin) after 20 mins by liquid scintillation counting analysis
[4] = target: T1, Neurotensin receptor type 1; assay: Agonist activity at GFP10/beta-arrestin1-Rluc2 fused human NTS1 expressed in CHO-K1 cell membranes assessed as beta-arrestin1 recruitment after 20 mins by BRET assay; type: functional, cell-based
[5] = target: T1, Neurotensin receptor type 1; assay: Agonist activity at Galphaq-Rluc2/Gbeta1/GFP10-Ggamma1 fused human NTS1 expressed in CHO-K1 cell membranes assessed as Galphaq activation after 5 mins by BRET assay; type: functional, cell-based
[6] = target: T1, Neurotensin receptor type 1; assay: Displacement of [125I]Tyr3-neurotensin from human NTS1 receptor (end Leu 194 residues) expressed in CHO cells; type: cell-based
Outline: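 Membranes from CHO-K1 cells stably expressing hNTS1 (15 µg) incubated with 45 pM 125I-[Tyr3]-NT in 50 mM Tris-HCl pH 7.5, 0.2% BSA. Analogue at 10^-11 to 10^-4 M for 60 min at 25°C, then filtration and gamma counting. Nonspecific binding defined with 10^-5 M NT(8-13).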

Rattus norvegicus [7] = assay: Induction of hypothermia in Sprague-Dawley rat assessed as reduction in body temperature at 0.3 to 30 ug/kg, it after 60 mins; type: functional, organism-based
Outline: (§1)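 Rectal thermistor temperature in adult Sprague-Dawley rats acclimatized 5 min/day for 3 days. Baseline taken, then readings every 10 min to 60 min after intrathecal dosing in 0.9% saline, at 0.3, 1, 3, 10 and 30 µg/kg for the dose-response series. Single-dose comparisons at 30 µg/kg read only at 60 min. Change from baseline per animal; AUC per dose used for ED50.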

Rattus norvegicus [8] = assay: Hypotensive activity in Sprague-Dawley rat assessed as reduction in arterial blood pressure in first phase at 0.01 mg/kg, iv measured every second up to 900 secs
Rattus norvegicus [9] = assay: Hypotensive activity in Sprague-Dawley rat assessed as reduction in arterial blood pressure in third phase at 0.01 mg/kg, iv measured every second up to 900 secs; type: functional, organism-based
Outline: (§2)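 Sprague-Dawley rats anesthetized with ketamine/xylazine (87:13 mg/kg, i.m.) on a heated pad. Compound given i.v. via jugular vein catheter at 0.01 mg/kg (1 mL/kg over 5-10 s); saline as control. Arterial pressure recorded each second for 900 s. Change in mean arterial pressure taken from basal level; n=3-5 rats.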

Rattus norvegicus [10] = assay: Analgesic activity in Sprague-Dawley rat assessed as increase in tail withdrawal latency at 1 ug/kg, it measured every 10 mins up to 60 mins by tail flick test; type: functional, organism-based
Outline: (§3)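 Adult male Sprague-Dawley rats (225-300 g), acclimatized 5 min/day for 3 days. Baseline tail-flick latency taken before injection. Dosing under light isoflurane anesthesia, intrathecal at L5-L6, compound in 0.9% saline; saline alone as control. Latency to heat (light beam) read every 10 min up to 60 min. %MPE taken at 10 min post-injection.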

Rattus norvegicus [11] = assay: Analgesic activity in Sprague-Dawley rat assessed as increase in tail withdrawal latency at 30 ug/kg, it measured every 10 mins up to 60 mins by tail flick test; type: functional, organism-based; outline: as §3
Rattus norvegicus [12] = assay: Induction of hypothermia in it dosed Sprague-Dawley rat assessed as reduction in body temperature measured every 10 mins up to 60 mins; type: functional; outline: as §1
Rattus norvegicus [13] = assay: Analgesic activity in Sprague-Dawley rat assessed as increase in tail withdrawal latency at 10 ug/kg, it measured every 10 mins up to 60 mins by tail flick test; type: functional, organism-based; outline: as §3
Rattus norvegicus [14] = assay: Analgesic activity in formalin-induced Sprague-Dawley rat pain model assessed as inhibition of nociceptive response in right hind paw at 30 ug/kg, it measured for 21 to 60 mins; type: functional, organism-based
Outline: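 Male Sprague-Dawley rats dosed intrathecally at 30 µg/kg in 0.9% saline; 5 min later, 50 µl of 2% formaldehyde given into the right hind paw plantar surface. Weighted pain score (0-3) recorded per 3-min block over 60 min. Acute phase 0-9 min, inflammatory phase 21-60 min.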

Rattus norvegicus [15] = assay: Analgesic activity in it dosed Sprague-Dawley rat assessed as increase in tail withdrawal latency measured every 10 mins up to 60 mins by tail flick test; type: functional; outline: as §3
[16] = target: T1, Neurotensin receptor type 1; assay: Displacement of [125I]Tyr3-neurotensin from human NTS1 receptor expressed in CHOK1 cell membranes after 60 mins by gamma counting analysis
[17] = target: T1, Neurotensin receptor type 1; assay: Agonist activity at Galpha13-Rluc2/Gbeta1/GFP10-Ggamma1 fused human NTS1 expressed in CHO-K1 cell membranes assessed as Galpha13 activation after 5 mins by BRET assay; type: functional, cell-based
Rattus norvegicus [18] = assay: Hypotensive activity in Sprague-Dawley rat assessed as reduction in arterial blood pressure in first phase at 0.01 mg/kg, iv measured every second up to 900 secs; type: functional; outline: as §2
Rattus norvegicus [19] = assay: Analgesic activity in Sprague-Dawley rat assessed as increase in tail withdrawal latency at 30 ug/kg, it measured at 10 mins post injection by tail flick test relative to control; type: functional; outline: as §3
Rattus norvegicus [20] = assay: Induction of hypothermia in Sprague-Dawley rat assessed as reduction in body temperature at 30 ug/kg, it after 60 mins; type: functional, organism-based; outline: as §1

T1 sequence (P30989 whole entry, the tested form may be a part): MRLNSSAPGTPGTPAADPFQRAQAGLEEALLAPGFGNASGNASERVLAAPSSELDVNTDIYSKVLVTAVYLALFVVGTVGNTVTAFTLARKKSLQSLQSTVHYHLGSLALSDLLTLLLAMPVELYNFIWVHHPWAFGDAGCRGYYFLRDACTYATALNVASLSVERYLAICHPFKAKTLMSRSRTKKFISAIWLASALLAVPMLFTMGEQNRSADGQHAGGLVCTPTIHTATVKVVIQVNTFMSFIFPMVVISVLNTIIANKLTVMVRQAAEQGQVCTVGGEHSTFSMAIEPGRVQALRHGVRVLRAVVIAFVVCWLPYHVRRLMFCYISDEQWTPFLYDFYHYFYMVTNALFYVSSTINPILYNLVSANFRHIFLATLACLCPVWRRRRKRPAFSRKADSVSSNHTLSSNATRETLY

CC[C@H](C)[C@H](NC(=O)[C@@H]1Cc2ccc(O)c(c2)CC=CCCCCCC[C@](C)(N)C(=O)N[C@@H](CCCCN)C(=O)N2CCC[C@H]2C(=O)N1)C(=O)N[C@@H](CC(C)C)C(=O)O [listing 1 of 2 here] gave an EC50 [1] of 28 nM and a half-life [2] of 24 h.

CC(C)C[C@H](NC(=O)[C@@H]1CCC(=O)N[C@@H](CCCNC(=N)N)C(=O)N[C@@H](CCCCN)C(=O)N2CCC[C@H]2C(=O)N[C@@H](Cc2c[nH]c3ccccc23)C(=O)N1)C(=O)O (RKPWEL-OH; lactam N-5) gave a Ki [3] of 190 nM.

With C=CCNCCCC[C@H](N)C(=O)N[C@@H](CCCCN)C(=O)N1CCC[C@H]1C(=O)N[C@@H](Cc1ccc(O)c(CC=C)c1)C(=O)N[C@H](C(=O)N[C@@H](CC(C)C)C(=O)O)[C@@H](C)CC the EC50 [4] was 15 nM, the EC50 [1] was 9 nM and the half-life [2] was 0.0833 h. For the same compound, the EC50 [5] was 7 nM.

Compound CC[C@H](C)[C@H](NC(=O)[C@@H]1Cc2ccc(cc2)OCCCCCC(=O)N[C@@H](CCCNC(=N)N)C(=O)N2CCC[C@H]2C(=O)N1)C(=O)N[C@@H](CC(C)C)C(=O)O has a Ki [6] of 450 nM.

In the case of CC[C@H](C)[C@H](NC(=O)[C@@H]1Cc2ccc(O)c(c2)CC=CCCCNCCCC[C@H](N)C(=O)N[C@@H](CCCCN)C(=O)N2CCC[C@H]2C(=O)N1)C(=O)N[C@@H](CC(C)C)C(=O)O, the half-life [2] is reported as 0.3 h.

In the case of CC[C@H](C)[C@H](NC(=O)[C@H]1Cc2ccc(O)c(c2)CC=CCNCCC[C@@H](N)C(=O)N[C@@H](CCCCN)C(=O)N2CCC[C@H]2C(=O)N1)C(=O)N[C@@H](CC(C)C)C(=O)O, the deltaT (Rattus norvegicus [7]) is reported as 2 °C, the Activity (Rattus norvegicus [8]) is reported as “Active” and the Activity (Rattus norvegicus [9]) is reported as “inactive”. For the same compound, the Activity (Rattus norvegicus [10]) was “inactive”, the Activity (Rattus norvegicus [11]) was “Active” and the Activity (Rattus norvegicus [12]) was “Dose-dependent effect”. For the same compound, the Activity (Rattus norvegicus [13]) was “Active”, the Activity (Rattus norvegicus [14]) was “Active” and the Activity (Rattus norvegicus [15]) was “Dose-dependent effect”.

Compound C=CCCCCCCC(=O)N[C@@H](CCCCN)C(=O)N1CCC[C@H]1C(=O)N[C@@H](Cc1ccc(O)c(CC=C)c1)C(=O)N[C@H](C(=O)N[C@@H](CC(C)C)C(=O)O)[C@@H](C)CC (X7-KP[X6]IL-OH) has a Ki [16] greater than 10000 nM.

CC[C@H](C)[C@H](NC(=O)[C@@H]1Cc2ccc(O)c(c2)CC=CCNCCC[C@H](N)C(=O)N[C@@H](CCCCN)C(=O)N2CCC[C@H]2C(=O)N1)C(=O)N[C@@H](CC(C)C)C(=O)O [listing 1 of 2 here] showed an EC50 [4] of 4 nM, a half-life [2] of 0.5 to 0.65 h and an EC50 [17] of 11 nM. The EC50 [5] was 3 nM.

CC[C@H](C)[C@H](NC(=O)[C@@H]1Cc2ccc(O)c(c2)CC=CCCCCCCC(=O)N[C@@H](CCCCN)C(=O)N2CCC[C@H]2C(=O)N1)C(=O)N[C@@H](CC(C)C)C(=O)O gave an EC50 ([4]; cho-k1) of 1500 nM, a Ki [16] of 5600 nM and an EC50 ([17]; cho-k1) of 433 nM.

In the case of CC[C@H](C)[C@H](NC(=O)[C@@H]1Cc2ccc(O)c(c2)CC=CCCCCCC[C@](C)(N)C(=O)N[C@@H](CCCCN)C(=O)N2CCC[C@H]2C(=O)N1)C(=O)N[C@@H](CC(C)C)C(=O)O [listing 2 of 2 here], the Activity (Rattus norvegicus [18]) is reported as 25 mmHg and the MPE (Rattus norvegicus [19]) is reported as 70%.

Compound CC[C@H](C)[C@H](NC(=O)[C@@H]1Cc2ccc(O)c(c2)CC=CCN(S(=O)(=O)c2ccccc2[N+](=O)[O-])CCCC[C@H](N)C(=O)N[C@@H](CCCCN)C(=O)N2CCC[C@H]2C(=O)N1)C(=O)N[C@@H](CC(C)C)C(=O)O has a half-life [2] of 1.4 h.

CC[C@H](C)[C@H](NC(=O)[C@@H]1Cc2ccc(O)c(c2)CC=CCCNCCCC[C@H](N)C(=O)N[C@@H](CCCCN)C(=O)N2CCC[C@H]2C(=O)N1)C(=O)N[C@@H](CC(C)C)C(=O)O showed a half-life [2] of 0.25 h.

In the case of CC[C@H](C)[C@H](NC(=O)[C@@H]1Cc2ccc(O)c(c2)CC=CCNCCC[C@H](N)C(=O)N[C@@H](CCCCN)C(=O)N2CCC[C@H]2C(=O)N1)C(=O)N[C@@H](CC(C)C)C(=O)O [listing 2 of 2 here], the Activity (Rattus norvegicus [18]) is reported as 25 mmHg, the ED50 (Rattus norvegicus [12]) is reported as 1.96 µg/kg and the MPE (Rattus norvegicus [19]) is reported as 50%. For the same compound, the ED50 (Rattus norvegicus [15]) was 4.63 µg/kg.

CCOC(=O)[C@H](CC(C)C)NC(=O)[C@@H](NC(=O)[C@H](Cc1c[nH]c2ccccc12)NC(=O)[C@@H]1CCCN1C(=O)[C@H](CCCCN)NC(=O)[C@@H](N)CCCCN)C(C)(C)C [listing 1 of 2 here] gave an Activity (Rattus norvegicus [18]) of 25 mmHg and an MPE (Rattus norvegicus [19]) of 75%.

CC[C@H](C)[C@H](NC(=O)[C@@H]1Cc2ccc(O)c(c2)CC=CCNCCCCCC(=O)N[C@@H](CCCCN)C(=O)N2CCC[C@H]2C(=O)N1)C(=O)N[C@@H](CC(C)C)C(=O)O showed an EC50 [4] of 96 nM, a Ki [16] of 656 nM and a half-life [2] of 24 h.

With CCOC(=O)[C@H](CC(C)C)NC(=O)[C@@H](NC(=O)[C@H](Cc1c[nH]c2ccccc12)NC(=O)[C@H]1CCCN1C(=O)[C@H](CCCCN)NC(=O)[C@@H](N)CCCCN)C(C)(C)C the Activity (Rattus norvegicus [8]) was “Active”, the Activity (Rattus norvegicus [9]) was “Active” and the deltaT (Rattus norvegicus [20]) was 2 °C. The Activity (Rattus norvegicus [14]) was “Active”.

Work on CC[C@H](C)[C@H](NC(=O)[C@@H]1Cc2ccc(O)c(c2)CC=CCNCCCC[C@@H](N)C(=O)N[C@@H](CCCCN)C(=O)N2CCC[C@H]2C(=O)N1)C(=O)N[C@@H](CC(C)C)C(=O)O yielded a half-life [2] of 24 h.

Work on CC[C@H](C)[C@H](NC(=O)[C@@H]1Cc2ccc(O)c(c2)CC=CCNCC[C@H](N)C(=O)N[C@@H](CCCCN)C(=O)N2CCC[C@H]2C(=O)N1)C(=O)N[C@@H](CC(C)C)C(=O)O yielded a half-life [2] of 2.5 h.

For CC(C)C[C@H](NC(=O)[C@@H]1CCC(=O)NCC(=O)N(C)[C@@H](CCCNC(=N)N)C(=O)N[C@@H](CCCCN)C(=O)N2CCC[C@H]2C(=O)N[C@@H](Cc2c[nH]c3ccccc23)C(=O)N1)C(=O)O (G[NMeR]KPWEL-OH; lactam N-6), the Ki [3] was 3500 nM.

Work on CCOC(=O)[C@H](CC(C)C)NC(=O)[C@@H](NC(=O)[C@H](Cc1c[nH]c2ccccc12)NC(=O)[C@@H]1CCCN1C(=O)[C@H](CCCCN)NC(=O)[C@@H](N)CCCCN)C(C)(C)C [listing 2 of 2 here] yielded a Ki [16] of 159 nM.

With CC[C@H](C)[C@H](NC(=O)[C@H]1Cc2ccc(O)c(c2)CC=CCCCCCC[C@](C)(N)C(=O)N[C@@H](CCCCN)C(=O)N2CCC[C@H]2C(=O)N1)C(=O)N[C@@H](CC(C)C)C(=O)O the Activity (Rattus norvegicus [8]) was “Active”, the Activity (Rattus norvegicus [9]) was “inactive” and the Activity (Rattus norvegicus [11]) was “Active”. The deltaT (Rattus norvegicus [20]) was 2 °C and the Activity (Rattus norvegicus [14]) was “Active”.
